Measurements published in ChEMBL document CHEMBL1151174, “Labdanes and isopimaranes from Platycladus orientalis and their effects on erythrocyte membrane and on Plasmodium falciparum growth in the erythrocyte host cells” (J Nat Prod, 2004).
pIC50: −log10 of the molar value. Active and inactive are the calls of the source. The rule behind the calls is not given here.

Legend:
Erythrocyte [1] = experiment: Induction of membrane modification in erythrocytes assessed as formation of echinocyte type 1 shape change at 12.5 ug/mL after 48 hrs by phase contrast light microscopy; format: functional, cell-based
Procedure, shortened: (§1)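 Nonparasitized erythrocytes incubated with compound under the antiplasmodial culture conditions, without radiotracer. Controls held 0% or 0.5% DMSO and no compound. At 48 h, samples spread on slides, air-dried, methanol-fixed and Giemsa-stained for phase-contrast light microscopy. Dominant cell shapes scored by Bessis nomenclature; degree of lysis also graded.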

Plasmodium falciparum = experiment: Antiplasmodial activity against Plasmodium falciparum 3D7 by [3H]phenylalanine uptake; format: functional, organism-based; conditions: 3D7, 48 h
Procedure, shortened: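 Asynchronous cultures of chloroquine-sensitive P. falciparum 3D7 in erythrocytes, initial parasitemia 1.5%. Compounds added from DMSO solutions, final DMSO up to 0.5% in growth medium. Growth indexed by [3H]phenylalanine incorporation. Inhibition curves from eight concentrations, each in triplicate, give IC50 (50% growth inhibition). Chloroquine diphosphate as positive reference.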

Erythrocyte [2] = experiment: Induction of membrane modification in erythrocytes assessed as formation of echinocyte type 3 shape change at 50 ug/mL after 48 hrs by phase contrast light microscopy; format: functional, cell-based; procedure, shortened: as §1
Erythrocyte [3] = experiment: Induction of membrane modification in erythrocytes assessed as formation of echinocyte type 2 shape change at 25 ug/mL after 48 hrs by phase contrast light microscopy; format: functional, cell-based; procedure, shortened: as §1
Erythrocyte [4] = experiment: Induction of membrane modification in erythrocytes assessed as formation of echinocyte type 3 shape change at 100 ug/mL after 48 hrs by phase contrast light microscopy; format: functional, cell-based; procedure, shortened: as §1
Erythrocyte [5] = experiment: Induction of membrane modification in erythrocytes assessed as formation of echinocyte type 1 and discocyte shape change at 100 ug/mL after 48 hrs by phase contrast light microscopy; format: functional, cell-based; procedure, shortened: as §1
Erythrocyte [6] = experiment: Induction of membrane modification in erythrocytes assessed as formation of discocyte shape change at 12.5 ug/mL after 48 hrs by phase contrast light microscopy; format: functional, cell-based; procedure, shortened: as §1
Erythrocyte [7] = experiment: Induction of membrane modification in erythrocytes assessed as formation of discocyte shape change at 25 ug/mL after 48 hrs by phase contrast light microscopy; format: functional, cell-based; procedure, shortened: as §1
Erythrocyte [8] = experiment: Induction of membrane modification in erythrocytes assessed as formation of echinocyte type 1 and discocyte shape change at 50 ug/mL after 48 hrs by phase contrast light microscopy; format: functional, cell-based; procedure, shortened: as §1
Erythrocyte [9] = experiment: Induction of membrane modification in erythrocytes assessed as formation of discocyte shape change at 50 ug/mL after 48 hrs by phase contrast light microscopy; format: functional, cell-based; procedure, shortened: as §1
Erythrocyte [10] = experiment: Induction of membrane modification in erythrocytes assessed as formation of echinocyte type 1 shape change at 100 ug/mL after 48 hrs by phase contrast light microscopy; format: functional, cell-based; procedure, shortened: as §1
Erythrocyte [11] = experiment: Induction of membrane modification in erythrocytes assessed as formation of spherostomatocyte type 1 shape change at 50 ug/mL after 48 hrs by phase contrast light microscopy; format: functional, cell-based; procedure, shortened: as §1
Erythrocyte [12] = experiment: Induction of membrane modification in erythrocytes assessed as formation of stomatocyte type 2 and 1 shape change at 25 ug/mL after 48 hrs by phase contrast light microscopy; format: functional, cell-based; procedure, shortened: as §1
Erythrocyte [13] = experiment: Induction of membrane modification in erythrocytes assessed as formation of spherostomatocyte type 2 shape change at 100 ug/mL after 48 hrs by phase contrast light microscopy; format: functional, cell-based; procedure, shortened: as §1
Erythrocyte [14] = experiment: Induction of membrane modification in erythrocytes assessed as formation of stomatocyte type 2 shape change at 100 ug/mL after 48 hrs by phase contrast light microscopy; format: functional, cell-based; procedure, shortened: as §1
Erythrocyte [15] = experiment: Induction of membrane modification in erythrocytes assessed as formation of stomatocyte type 1 and discocyte shape change at 50 ug/mL after 48 hrs by phase contrast light microscopy; format: functional, cell-based; procedure, shortened: as §1
Erythrocyte [16] = experiment: Induction of membrane modification in erythrocytes assessed as formation of stomatocyte type 2 and discocyte shape change at 25 ug/mL after 48 hrs by phase contrast light microscopy; format: functional, cell-based; procedure, shortened: as §1
Erythrocyte [17] = experiment: Induction of membrane modification in erythrocytes assessed as formation of spherostomatocyte type 1 shape change at 100 ug/mL after 48 hrs by phase contrast light microscopy; format: functional, cell-based; procedure, shortened: as §1
Erythrocyte [18] = experiment: Induction of membrane modification in erythrocytes assessed as formation of stomatocyte type 3 and 2 shape change at 50 ug/mL after 48 hrs by phase contrast light microscopy; format: functional, cell-based; procedure, shortened: as §1
Erythrocyte [19] = experiment: Induction of membrane modification in erythrocytes assessed as formation of spheroechinocyte type 2 shape change at 100 ug/mL after 48 hrs by phase contrast light microscopy; format: functional, cell-based; procedure, shortened: as §1
Erythrocyte [20] = experiment: Induction of membrane modification in erythrocytes assessed as formation of echinocyte type 3 shape change at 25 ug/mL after 48 hrs by phase contrast light microscopy; format: functional, cell-based; procedure, shortened: as §1
Erythrocyte [21] = experiment: Induction of membrane modification in erythrocytes assessed as formation of spheroechinocyte type 1 and echinocyte type 3 shape change at 100 ug/mL after 48 hrs by phase contrast light microscopy; format: functional, cell-based; conditions: 50 ug/mL, in the assay text read “50 ug/mL” for “100 ug/mL”; procedure, shortened: as §1

SMILES	pIC50 (Plasmodium falciparum)	Activity (Erythrocyte [6])	Activity (Erythrocyte [7])	Activity (Erythrocyte [9])	Activity (Erythrocyte [14])	also measured
C=C[C@@]1(C)CCC2=C(CC[C@H]3C(C)(C)[C@@H](O)CC[C@]23C)C1	4.61					Activity (Erythrocyte [1]): Active; Activity (Erythrocyte [2]): Active; Activity (Erythrocyte [3]): Active; Activity (Erythrocyte [4]): Active
C=C1CC[C@@H]2[C@](C)(CCC[C@]2(C)C(=O)O)[C@H]1CCC1=CC(=O)OC1O (stereo not given in full)	4.08	Active	Active			Activity (Erythrocyte [5]): Active; Activity (Erythrocyte [8]): Active
C=C[C@@]1(C)CC[C@H]2[C@@](O)(CC[C@H]3C(C)(C)[C@@H](O)CC[C@@]32C)C1	4.09	Active	Active	Active		Activity (Erythrocyte [10]): Active
C=C1CC[C@@H]2[C@](C)(CCC[C@]2(C)C(=O)O)[C@H]1CCC1=CC(O)OC1=O (stereo not given in full)	3.84	Active	Active	Active		Activity (Erythrocyte [5]): Active
CC1(C)CCC[C@@]2(C)[C@H]1CC[C@@]1(CO1)[C@@H]2C/C=C(/C=O)CC=O [AFRAMODIAL]	4.12	Active				Activity (Erythrocyte [11]): Active; Activity (Erythrocyte [12]): Active; Activity (Erythrocyte [13]): Active
C=C1CC[C@@H]2[C@](C)(CCC[C@]2(C)C(=O)O)[C@H]1CC/C(C)=C/CO [ISOCUPRESSIC ACID]	3.98	Active	Active	Active	Active	
C=C1CC[C@@H]2[C@](C)(CCC[C@]2(C)C(=O)O)[C@H]1CCc1ccoc1 [LAMBERTIAINC ACID]	3.89	Active	Active		Active	Activity (Erythrocyte [15]): Active
C=C1CC[C@@H]2[C@](C)(CCC[C@]2(C)C(=O)OC)[C@H]1CCC1=CCOC1=O [PINUSOLIDE]	4.27	Active				Activity (Erythrocyte [16]): Active; Activity (Erythrocyte [17]): Active; Activity (Erythrocyte [18]): Active
C=C1CC[C@@H]2[C@](C)(CCC[C@]2(C)C(=O)O)[C@H]1CCC1=CCOC1=O [PINUSOLIDIC ACID]	3.79	Active	Active		Active	Activity (Erythrocyte [8]): Active
C=C[C@]1(C)C=C2CC[C@H]3[C@](C)(CO)[C@@H](O)CC[C@]3(C)[C@H]2CC1 [SANDARACOPIMARADIENEDIOL]	4.03					Activity (Erythrocyte [1]): Active; Activity (Erythrocyte [19]): Active; Activity (Erythrocyte [20]): Active; Activity (Erythrocyte [21]): Active
